Experimental findings from PubChem BioAssay are described below.

Structures are written as SMILES. Activity calls are given as the source filed them.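 The calls were made as follows, unless noted: active = viability at or below 30% in both replicate assays; inconclusive = viability at or below 30% in just one of the two assays; inactive = the rest.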

One assay can be described thus: SK-BR-3 cell growth inhibitors, pilot screen, 24 h, human (AID 572;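 active = viability at or below 10% of carrier control in both of two separate runs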;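 also: compound exposure lasted between 18 and 24 h rather than exactly 24 h; 100% = carrier-treated control wells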). The note with it: SK-BR-3 viability, CellTiter-Glo luminescence, at 10 µM, hits give low values. A general note: Cellular ATP, detected with luciferase, serves as a proxy for viable cell number.
A word on the viability: it is a read-out of living cells in per cent, often relative to untreated cells. With `COc1ccc(CC(=O)OCn2nnc3ccccc3c2=O)cc1`, the viability was 101% (inactive).
For `CC(=O)Nc1sc2c(c1C#N)CCCCC2`, the viability was 132% (inactive).
Regarding `Cc1ccccc1-c1nc(CS(=O)(=O)CC(=O)N(C)C2CCCCC2)c(C)o1`, the viability was 108% (inactive).
Same read-out and setting: for `COCCn1c(CN(Cc2ccccc2)Cc2ccccc2)nc2c1c(=O)n(C)c(=O)n2C` the value was 81% (inactive); for `Cn1c(SCc2ccccc2)nnc1C1CCCNC1` (centres undefined), 112% (inactive); for `COc1cccc(N(C(=O)c2ccco2)C(C(=O)NC2CCCC2)c2ccc(N(C)C)cc2)c1` (centres undefined), 98% (inactive).
On to `O=C(CCSc1ccccc1)Nc1ccc(S(=O)(=O)N2CCOCC2)cc1`, for which the viability is 102% (inactive).
For the compound `Cc1cc(Nc2ccccc2F)n2ncnc2n1`, the viability is 101% (inactive).
Same read-out and setting: the same measure for `CCOP(=O)(c1ccc(N(C)C)cc1)C(O)c1c(Cl)cccc1Cl` (centres undefined): 83% (inactive); for `CCN1CCN(c2c(Cl)cccc2NC(=O)c2ccc3c(c2)OCCO3)CC1`: 80% (inactive); for `CC1CN(c2nc3ccccc3nc2C(C#N)C(=O)OC2CCCCC2)CC(C)O1` (centres undefined): 94% (inactive).
As for `CCOc1cc(NC(=O)c2ccccn2)c(OCC)cc1NC(=O)CC(C)C`, the viability is 74% (inactive).
In the case of `C(#Cc1ccccc1)Cn1nnc2ccccc21`, the viability was 80.5% (inactive).
On to `Cn1cccc1Cc1nnc(SCC(N)=O)n1-c1ccc(F)cc1`, for which the viability is 88% (inactive).
For `Cn1c(=O)c2c(-c3ccncc3)c3c(nc2n(C)c1=O)-c1ccccc1C3=O`, the viability is 94% (inactive).
Still for that read-out and setting: for `CCCCOC(=O)CSc1nc2c(cc1C#N)C(=O)CC(C)(C)C2` the value was 87% (inactive).
For `COCCN(C(=O)CNC(=O)c1ccco1)C(C(=O)NC1CCCCC1)c1cccc(OC)c1` (centres undefined), the viability was 96% (inactive).
On to `CCCCCn1c2nc3ccccc3nc2c2c(=O)n(CC(C)C)cnc21`, for which the viability was 116% (inactive).
`CCOC(=O)c1sc2nc(SCC#N)n(CCCN3CCCC3=O)c(=O)c2c1C`: the viability is 80.5% (inactive).
Take `COc1ccc(N2C(=O)C3C4C=CC(C4)C3C2=O)nn1` (centres undefined): the viability was 104% (inactive).
`Clc1cccc(-c2nn3c(Cn4cnc5ccccc54)nnc3s2)c1`: the viability was 94.5% (inactive).
The same measure, in the same setting: for `O=C(O)C1CCCN1c1ncnc2c1oc1ccccc12` (centres undefined) the value was 101% (inactive).
On to `O=C(NCCSCc1ccco1)Nc1cccc(Cl)c1`, for which the viability was 83.5% (inactive).
Turning to `CCSc1nc2c(c(=O)n(C)c(=O)n2C)n1Cc1ccc(Cl)cc1`, the viability is 70.5% (inactive).

A further assay is described as follows: HUVEC growth inhibition – cell-based, human, primary screen (AID 575).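 Also: 100% = median of untreated cell wells with 0.1% DMSO on each plate.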 The note with it: HUVEC proliferation, CellTiter-Glo luminescence, 72 h; at 10 µM; hits give low values. The gist of the method:
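system = HUVEC primary cells | amount = 1250 cells/well | buffer or medium = supplemented EBM, 2% fetal bovine serum | dosing = single-point 10 µM, DMSO 0.1% final | times = 72 h compound incubation | detection = CTG luminescence | read-out = % viability relative to median vehicle-well signal on each plate | control set = vehicle and MePR control wells | format = collagen-coated 384-well format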
Consider `Cn1c2c(c(=O)[nH]c1=O)C(NC(=O)c1ccco1)(C(F)(F)F)C(=O)N2` (centres undefined), for which the viability was 93.3% (inactive).
Same read-out and setting: for `c1ccc(CSCc2cn3ccsc3n2)cc1` the value was 104% (inactive); for `CCCn1c(SCC(=O)Nc2cc(C)on2)nc2c1c(=O)n(C)c(=O)n2C`, 87% (inactive).
The same measure, in the same setting: the same measure for `CCN(CC)C(=O)C1CCC(CNS(=O)(=O)c2cccc3cccnc23)CC1` (centres undefined): 89.9% (inactive).
Consider `CC(C)OC(=O)CSc1nnnn1-c1ccc2c(c1)OCCO2`, for which the viability was 99% (inactive).
Take `Cc1ccc(OCC(=O)N2CCN(C(=O)CCC3CCCC3)CC2)cc1`: the viability was 94.6% (inactive).
Still for that read-out and setting: the same measure for `CC1(C)CC(=O)C(C=Nc2ccncc2)=C(O)C1`: 92.2% (inactive); for `CCCCN(CC)S(=O)(=O)N1CCC(C(=O)NCc2ccc(F)cc2)CC1`: 109% (inactive); for `CCOC(=O)C1(C(=O)OCC)C(c2ccccc2)CC(O)N1C(C)=O` (centres undefined): 89.1% (inactive).
For the compound `CCOc1ccccc1N(C(=O)c1ccco1)C(C(=O)NC1CCCC1)c1cccnc1` (centres undefined), the viability was 101% (inactive).
`Cc1ccc(CNC(=O)C2CC(=O)OC23CCCC3)c(C)c1` (centres undefined): the viability is 96.5% (inactive).
For `Cc1ccc(-c2nnc(-c3ccc(Br)cc3)o2)o1`, the viability is 99.9% (inactive).
As for `COC(=O)CSc1nc2sc3c(c2c(=O)n1C1CCCCC1)CCN(C)C3`, the viability was 84.7% (inactive).
For `CCOC(=O)Cc1csc(NC(=O)CSc2nnc(C(C)C)n2CC)n1`, the viability is 88% (inactive).
Take `CCOC(=O)Cn1nnnc1CN(Cc1ccc(OC)cc1)Cc1cc2cc(C)cc(C)c2[nH]c1=O`: the viability was 87.3% (inactive).
Turning to `CC(=O)CCc1ccc(OCCCCn2cncn2)cc1`, the viability is 98.2% (inactive).
On the same count and under the same terms, the same measure for `COc1ccc(CC(=O)OCn2nnc3ccccc3c2=O)cc1`: 90.5% (inactive).
In the case of `CC(=O)Nc1sc2c(c1C#N)CCCCC2`, the viability is 82.2% (inactive).
For the compound `Cc1ccccc1-c1nc(CS(=O)(=O)CC(=O)N(C)C2CCCCC2)c(C)o1`, the viability was 90.9% (inactive).
Take `COCCn1c(CN(Cc2ccccc2)Cc2ccccc2)nc2c1c(=O)n(C)c(=O)n2C`: the viability was 81.2% (inactive).
Regarding `Cn1c(SCc2ccccc2)nnc1C1CCCNC1` (centres undefined), the viability was 103% (inactive).
For the compound `COc1cccc(N(C(=O)c2ccco2)C(C(=O)NC2CCCC2)c2ccc(N(C)C)cc2)c1` (centres undefined), the viability was 97.5% (inactive).
For the compound `O=C(CCSc1ccccc1)Nc1ccc(S(=O)(=O)N2CCOCC2)cc1`, the viability was 81.2% (inactive).
With `Cc1cc(Nc2ccccc2F)n2ncnc2n1`, the viability was 99% (inactive).
On to `CCOP(=O)(c1ccc(N(C)C)cc1)C(O)c1c(Cl)cccc1Cl` (centres undefined), for which the viability was 97.4% (inactive).
Same read-out and setting: for `CCN1CCN(c2c(Cl)cccc2NC(=O)c2ccc3c(c2)OCCO3)CC1` the value was 95.2% (inactive); for `CC1CN(c2nc3ccccc3nc2C(C#N)C(=O)OC2CCCCC2)CC(C)O1` (centres undefined), 78.7% (inactive).
With `CCOc1cc(NC(=O)c2ccccn2)c(OCC)cc1NC(=O)CC(C)C`, the viability is 63.1% (inactive).
On the same count and under the same terms, for `C(#Cc1ccccc1)Cn1nnc2ccccc21` the value was 99% (inactive); for `Cn1cccc1Cc1nnc(SCC(N)=O)n1-c1ccc(F)cc1`, 98.5% (inactive); for `Cn1c(=O)c2c(-c3ccncc3)c3c(nc2n(C)c1=O)-c1ccccc1C3=O`, 98.4% (inactive).
As to `CCCCOC(=O)CSc1nc2c(cc1C#N)C(=O)CC(C)(C)C2`, the viability is 91.2% (inactive).
For `COCCN(C(=O)CNC(=O)c1ccco1)C(C(=O)NC1CCCCC1)c1cccc(OC)c1` (centres undefined), the viability was 88.1% (inactive).
Consider `CCCCCn1c2nc3ccccc3nc2c2c(=O)n(CC(C)C)cnc21`, for which the viability is 103% (inactive).
Same read-out and setting: for `CCOC(=O)c1sc2nc(SCC#N)n(CCCN3CCCC3=O)c(=O)c2c1C` the value was 68% (inactive).
Take `COc1ccc(N2C(=O)C3C4C=CC(C4)C3C2=O)nn1` (centres undefined): the viability is 99.6% (inactive).
Same read-out and setting: the same measure for `Clc1cccc(-c2nn3c(Cn4cnc5ccccc54)nnc3s2)c1`: 76.9% (inactive); for `O=C(O)C1CCCN1c1ncnc2c1oc1ccccc12` (centres undefined): 81% (inactive); for `O=C(NCCSCc1ccco1)Nc1cccc(Cl)c1`: 63.6% (inactive).
As for `CCSc1nc2c(c(=O)n(C)c(=O)n2C)n1Cc1ccc(Cl)cc1`, the viability is 63.2% (inactive).
